{"data": "Results collected from several papers", "note": "Compare with care: the assays were run in different laboratories."}
{"SMILES": "Cc1cc(Cc2ccccc2)n(O)c(=O)c1", "target or system": "Cryptococcus gattii", "test": "microbial growth", "endpoint": "MIC80", "result": "1.7 µM"}
{"SMILES": "Cc1cc(NS(=O)(=O)c2ccc(N)cc2)no1", "target or system": "Salmonella enterica", "test": "microbial growth", "test system": "CHOLERAESUIS", "conditions": "20 h, pH 7.2", "endpoint": "MIC", "result": "2050 µg/mL"}
{"SMILES": "CC(C=CC(O)=C1C(=O)CNC1=O)=CC(C)C1OC2(C)OC(C(O)C=C2C)C1C (centres unmarked)", "target or system": "Bacillus cereus", "test": "microbial growth", "endpoint": "MIC", "result": "> 100 µM"}
{"SMILES": "CO/N=C(\\C(=O)N[C@@H]1C(=O)N2C(C(=O)O)=C(CSc3nc(=O)c(=O)[nH]n3C)CS[C@H]12)c1csc(N)n1", "target or system": "Salmonella enterica", "test": "microbial growth", "test system": "CHOLERAESUIS", "conditions": "20 h, pH 7.2", "endpoint": "MIC", "result": "0.0625 µg/mL"}
{"SMILES": "COc1cc(Cc2cnc(N)nc2N)cc(OC)c1OC", "target or system": "Shigella dysenteriae", "test": "microbial growth, broth dilution", "conditions": "24 h", "endpoint": "MIC", "result": "16 µg/mL"}
{"SMILES": "CCCCCCCCCCCC(=O)OC[C@H]1O[C@@H](n2cc(C)c(=O)[nH]c2=O)C[C@@H]1O", "target or system": "Bacillus cereus", "test": "microbial growth, broth dilution", "endpoint": "MIC", "result": "4 µg/mL"}
{"SMILES": "CC[C@H]1OC(=O)[C@H](C)[C@@H](O[C@H]2C[C@@](C)(OC)[C@@H](O)[C@H](C)O2)[C@H](C)[C@@H](O[C@@H]2O[C@H](C)C[C@H](N(C)C)[C@H]2O)[C@](C)(O)C[C@@H](C)C(=O)[C@H](C)[C@@H](O)[C@]1(C)O", "target or system": "Bacillus cereus", "test": "microbial growth", "endpoint": "MIC", "result": "3.13 µM"}
{"SMILES": "C=C(C)[C@H]1Cc2c(ccc3c2O[C@@H]2COc4cc(OC)c(OC)cc4[C@@H]2C3=O)O1", "target or system": "ReNcell VM", "test": "cell growth or viability, imaging", "conditions": "24 h", "endpoint": "IC50", "result": "~280 nM"}
{"SMILES": "COc1cccc(Cc2cc(C)cc(=O)n2O)c1", "target or system": "Cryptococcus gattii", "test": "microbial growth", "endpoint": "MIC80", "result": "2.3 µM"}
{"SMILES": "CCC1(c2ccc(N)cc2)CCC(=O)NC1=O (centres unmarked)", "target or system": "IOSE-144", "test": "cell growth or viability, CCK-8", "conditions": "48 h", "endpoint": "IC50", "result": "> 50000 nM"}
{"SMILES": "CC(/C=C/C(O)=C1/C(=O)CNC1=O)=C\\[C@@H](C)[C@H]1O[C@@]2(C)O[C@H](C(=O)[C@@H]3O[C@@]32C)[C@@H]1C", "target or system": "Bacillus cereus", "test": "microbial growth", "endpoint": "MIC", "result": "6.25 µM"}
{"SMILES": "CC1=NN(CNC(=O)c2ccccc2)C(=O)C1=NNn1c(-c2ccccc2)nc2ccccc2c1=O", "target or system": "Salmonella enterica", "test": "microbial growth, broth dilution", "test system": "PARATYPHI", "conditions": "24 h", "endpoint": "MIC", "result": "51.9 µM"}
{"SMILES": "Cc1cc(CC2CCCCC2)n(O)c(=O)c1", "target or system": "Cryptococcus gattii", "test": "microbial growth", "endpoint": "MIC80", "result": "1.7 µM"}
{"SMILES": "CC(C)C[C@H](NC(=O)OCc1ccccc1)C(=O)N[C@@H](Cc1c[nH]c2ccccc12)C(=O)N[C@@H](CC(C)C)C(=O)C(=O)Nc1ccccc1", "target or system": "RPMI-8226", "test": "cell growth or viability, MTS", "conditions": "72 h", "endpoint": "IC50", "result": "313 nM"}
{"SMILES": "O=c1[nH]cc(F)c(=O)[nH]1", "target or system": "Shigella dysenteriae", "test": "microbial growth, broth dilution", "conditions": "24 h", "endpoint": "MIC", "result": "4 µg/mL"}
{"SMILES": "CS(=O)(=O)c1ccc([C@@H](O)[C@@H](CF)NC(=O)C(Cl)Cl)cc1", "target or system": "Salmonella enterica", "test": "microbial growth", "test system": "CHOLERAESUIS", "conditions": "20 h, pH 5.5", "endpoint": "MIC", "result": "4 µg/mL"}
{"SMILES": "O=C1NN=C(N=Cc2ccc(O)c(O)c2)C1=NNn1c(-c2ccccc2)nc2ccccc2c1=O", "target or system": "Salmonella enterica", "test": "microbial growth, broth dilution", "test system": "PARATYPHI", "conditions": "24 h", "endpoint": "MIC", "result": "53.5 µM"}
{"SMILES": "O=c1cccc(C2CCCCC2)n1O", "target or system": "Cryptococcus gattii", "test": "microbial growth", "endpoint": "MIC80", "result": "1.7 µM"}
{"SMILES": "CCn1cc(C(=O)O)c(=O)c2ccc(C)nc21", "target or system": "Salmonella enterica", "test": "microbial growth", "test system": "CHOLERAESUIS", "conditions": "20 h, pH 5.5", "endpoint": "MIC", "result": "1 µg/mL"}
{"SMILES": "CC(C)C[C@H](NC(=O)OCc1ccccc1)C(=O)N[C@@H](CC(C)C)C(=O)N[C@@H](CC(C)C)C(=O)C(=O)Nc1cccc2c1CCC2", "target or system": "RPMI-8226", "test": "cell growth or viability, MTS", "conditions": "72 h", "endpoint": "IC50", "result": "65.9 nM"}
{"SMILES": "CC1=NN(CNC(=O)c2ccccn2)C(=O)C1=NNn1c(-c2ccccc2)nc2ccccc2c1=O", "target or system": "Salmonella enterica", "test": "microbial growth, broth dilution", "test system": "PARATYPHI", "conditions": "24 h", "endpoint": "MIC", "result": "104 µM"}
{"SMILES": "CCCCCCCCCCCC(=O)OC[C@H]1O[C@@H](n2cc(C)c(=O)[nH]c2=O)C[C@@H]1OC(=O)c1ccc(C(C)(C)C)cc1", "target or system": "Bacillus cereus", "test": "microbial killing, broth dilution", "endpoint": "MBC", "result": "8 µg/mL"}
{"SMILES": "COC[C@H](NC(=O)OCc1ccccc1)C(=O)N[C@@H](Cc1ccccc1)C(=O)N[C@@H](CC(C)C)C(=O)C(=O)Nc1ccccc1", "target or system": "RPMI-8226", "test": "cell growth or viability, MTS", "conditions": "72 h", "endpoint": "IC50", "result": "437 nM"}
